Measured values: publication PMC4065498 (Chemical research in toxicology, 2010)

How the values were obtained:
THP1 foam cells = assay: Endogenous 2AG produced by cholesterol-loaded THP1 macrophages; type: cell-based, human; conditions: 24 h
[1] = tested on: lipid glyceryl ester hydrolase activities of THP1 monocyte lysates
THP1 macrophages = assay: PG-G and 2AG levels in LPS-primed THP1 macrophages stimulated with ionomycin; type: cell-based, human; conditions: oxon 1 μM, ionomycin 5 μM
[2] = tested on: 31-32kDa enzyme in THP1 lysates; assay: Activity-based protein profiling with FP-biotin in THP1 lysate: 31-32kDa enzyme; type: biochemical, human
Outline: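 THP1 monocyte lysate (1 mg/ml protein in 50 mM Tris-HCl, pH 7.4) was labelled with 2 μM FP-biotin for 1 h at room temperature. Irreversible inhibitors were preincubated for 30 min (37°C) before the probe. For the reversible inhibitor, lysate received inhibitor, then 0.2 μM FP-biotin for 7.5 min, short of full labelling. Reactions were stopped in reducing SDS loading buffer (95°C, 5 min), run on SDS-PAGE and blotted with avidin-HRP.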

recombinant human CES1 = target: T1, recombinant human CES1 (Homo sapiens, UniProt P23141); type: biochemical; conditions: 2AG substrate
T1 sequence (P23141 18-567): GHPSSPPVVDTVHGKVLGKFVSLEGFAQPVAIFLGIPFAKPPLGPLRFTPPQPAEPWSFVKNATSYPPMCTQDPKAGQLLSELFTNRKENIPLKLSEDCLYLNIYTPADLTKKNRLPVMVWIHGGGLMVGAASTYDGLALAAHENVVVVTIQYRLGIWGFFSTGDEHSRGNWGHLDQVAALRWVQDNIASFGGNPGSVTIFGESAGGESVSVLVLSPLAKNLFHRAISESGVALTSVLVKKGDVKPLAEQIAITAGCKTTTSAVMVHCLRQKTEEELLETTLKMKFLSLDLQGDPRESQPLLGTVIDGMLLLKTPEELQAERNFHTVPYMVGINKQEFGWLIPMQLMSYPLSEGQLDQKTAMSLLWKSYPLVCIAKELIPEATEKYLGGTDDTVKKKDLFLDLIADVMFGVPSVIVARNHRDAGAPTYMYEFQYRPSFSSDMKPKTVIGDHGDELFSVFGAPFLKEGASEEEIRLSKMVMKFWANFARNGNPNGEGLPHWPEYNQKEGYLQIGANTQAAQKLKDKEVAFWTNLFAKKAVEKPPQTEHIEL

recombinant human MAGL = target: T2, recombinant human MAGL (Homo sapiens, UniProt Q99685); type: biochemical; conditions: 2AG substrate
T2 sequence (Q99685 1-303): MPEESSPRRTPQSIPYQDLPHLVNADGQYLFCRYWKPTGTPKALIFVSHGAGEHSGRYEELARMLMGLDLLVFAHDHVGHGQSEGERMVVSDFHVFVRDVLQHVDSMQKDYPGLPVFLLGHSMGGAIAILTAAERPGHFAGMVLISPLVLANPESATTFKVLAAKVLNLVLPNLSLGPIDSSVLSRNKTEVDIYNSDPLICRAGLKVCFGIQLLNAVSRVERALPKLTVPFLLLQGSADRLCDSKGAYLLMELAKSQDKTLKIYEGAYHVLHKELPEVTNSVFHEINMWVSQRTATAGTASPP

## chlorpyrifos oxon [CPO]
THP1 foam cells; oxon 1 μM
  amount of 2AG in culture medium relative to control group: 2.5 fold
THP1 foam cells; oxon 10 μM
  amount of 2AG in culture medium relative to control group: 8.1 fold
[1]; oxon 1 μM
  inhibition of PGE2-G hydrolysis activity in THP1 cell lysate: near complete inhibition
[1]; oxon 1 μM, 2AG 10 μM
  inhibition of hydrolysis of exogenous 2AG in THP1 lysate: 49%
[1]; oxon 10 μM
  inhibition of 2AG hydrolysis activity in THP1 lysate: 72%
[1]; oxon 500 μM
  knock down of 2AG hydrolysis activity in THP1 monocyte lysate: 94%
THP1 macrophages
  PGF2α-G, PGE2-G, and 2AG levels compared to vehicle-treated cells following ionomycin stimulation: significantly elevated
[2]
  concentration needed to reduce activity of the 31-32kDa enzyme toward FP-biotin: > 10 µM
Recombinant human CES1
  inhibition of recombinant CES1 (in words): potently inhibit
Recombinant human MAGL
  inhibition of recombinant MAGL (in words): potently inhibit
